From ChEMBL document CHEMBL1152714, “Design, synthesis and biological evaluation of a novel class of anticancer agents: anthracenylisoxazole lexitropsin conjugates” (Bioorg Med Chem, 2009) come the findings set out here.

Data set [1] deals with DNA. Description: Binding affinity to calf thymus DNA at 10 uM by microarray fluorescence experiment. The note with it: Bos taurus. It counts as nucleic-acid assay. The method, boiled down: (§1)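 DNA was prepared in TE buffer with 10 mM KCl at pH 7.0, to a final concentration of 400 […]. The oligonucleotide was hybridized with Cy3-AP3-dCTP. The ligand was 10 μM in aqueous 25% DMSO. Mixtures were incubated at 37°C for 5 min, then printed on slides. Excitation was at 310, 380, 410 and 485 nm, emission at 530 nm. Slides were read on a microarray scanner at 10 μm resolution.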

Data set [2] deals with Mus musculus. Put plainly: Acute toxicity in ip dosed mouse. The following applies: in vivo. It counts as organism-based. The method, boiled down:
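Mice given three dose regimens (100, 200 and 400 mg/kg), with animals followed to day 14 and body weight recorded at day 14 for signs of acute toxicity.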

The nature of data set [3]: Antitumor activity against human NCI60 cells after 48 hrs by SRB assay. It is filed as functional. The following applies: NCI60, 48 h. An outline of the steps:
(§2)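 Cells were exposed to the drug continuously for 48 h. Cell viability or growth was estimated with the sulforhodamine B protein assay.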
Background: In SRB staining, fixed cells bind dye roughly in proportion to their protein.

Data set [4] deals with Mus musculus. Put plainly: Toxicity in mouse assessed as weight gain at 100 mg/kg, ip after 14 days. Details: dose 100 mg/kg, route intraperitoneal. It is filed as organism-based. The note with it: in vivo, 336 h. An outline of the steps:
(§3)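 Acute toxicity was tested in mice at three dose regimens (100, 200 and 400 mg/kg). Body weight was assessed at day 14.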

For data set [5], the species on record is Homo sapiens. Description: Binding affinity to human DNA at a drug-DNA ratio of 1:1 by fluorescence experiment. An outline of the steps:
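Solution fluorescence was measured on histone-free human DNA mixed with the ligand at a 1:1 molar ratio. The shift in λmax was monitored.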

In data set [6] the test system is Mus musculus. Put plainly: Toxicity in mouse assessed as weight gain at 400 mg/kg, ip after 14 days. It counts as organism-based. Also on record: dose 400 mg/kg, route intraperitoneal. The following applies: in vivo, 336 h. The method, boiled down: as §3
Data set [7] can be described thus: Binding affinity to Hurley-oligonucleotide at 10 uM by microarray fluorescence experiment. The method, boiled down:
as §1

The subject of data set [8] is Mus musculus. Put plainly: Toxicity in mouse assessed as weight gain at 200 mg/kg, ip after 14 days. The following applies: in vivo, 336 h. Also on record: dose 200 mg/kg, route intraperitoneal. It counts as organism-based. The method, boiled down: as §3
The species named for data set [9] is Homo sapiens. Put plainly: Stabilization of human telomeric G-quadruplex DNA assessed as inhibition of duplex formation at 5 uM by ESI-MS study. The method, boiled down: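 Time-course ESI-MS was run on a mixture of 5 μM G-quadruplex DNA, 5 μM complementary C-DNA and 5 μM ligand. Ion intensities of single-stranded and duplex DNA were followed as the strands re-hybridized. TMPyP4 was the positive control and no ligand the negative control.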

Data set [10] concerns SNB-75. Put plainly: Antitumor activity against human SNB75 cells overexpressing c-myc after 48 hrs by SRB assay. It counts as functional. The note with it: SNB-75, 48 h. The method, boiled down:
as §2

For data set [11], the system named is HOP-62. Description: Antitumor activity against human HOP62 cells overexpressing c-myc after 48 hrs by SRB assay. The following applies: HOP-62, 48 h. It counts as functional. The method, boiled down: as §2
Data set [12] has as its system HOP-92. Description: Antitumor activity against human HOP92 cells overexpressing c-myc after 48 hrs by SRB assay. The note with it: HOP-92, 48 h. It is filed as functional. The method, boiled down: as §2
Data set [13] has as its system SF-539. Put plainly: Antitumor activity against human SF539 cells overexpressing c-myc after 48 hrs by SRB assay. It counts as functional. The note with it: SF-539, 48 h. An outline of the steps:
as §2

For data set [14], the system named is NCI-H226. Put plainly: Antitumor activity against human NCI-H226 cells overexpressing c-myc after 48 hrs by SRB assay. It is filed as functional. The following applies: NCI-H226, 48 h. The method, boiled down:
as §2

The subject of data set [15] is SF-295. Description: Antitumor activity against human SF295 cells overexpressing c-myc after 48 hrs by SRB assay. It counts as functional. The following applies: SF-295, 48 h. The method, boiled down:
as §2

In data set [16] the test system is HCC 2998. Description: Antitumor activity against human HCC2998 cells overexpressing c-myc after 48 hrs by SRB assay. It counts as functional. The following applies: HCC 2998, 48 h. An outline of the steps: as §2
Data set [17] deals with EKVX. Put plainly: Antitumor activity against human EKVX cells overexpressing c-myc after 48 hrs by SRB assay. It counts as functional. An outline of the steps: as §2
The target of data set [18] is Telomerase reverse transcriptase (Homo sapiens) (UniProt O14746). Description: Inhibition of telomerase assessed as telomere elongation by TRAP assay. The method, boiled down:
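Telomere elongation was assessed by a TRAP assay with gel electrophoresis read-out.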

In data set [19] the target is DNA polymerase I, thermostable (Thermus aquaticus) (UniProt P19821). Put plainly: Inhibition of Taq polymerase.
Sequence of DNA polymerase I, thermostable (Thermus aquaticus) (P19821 whole entry): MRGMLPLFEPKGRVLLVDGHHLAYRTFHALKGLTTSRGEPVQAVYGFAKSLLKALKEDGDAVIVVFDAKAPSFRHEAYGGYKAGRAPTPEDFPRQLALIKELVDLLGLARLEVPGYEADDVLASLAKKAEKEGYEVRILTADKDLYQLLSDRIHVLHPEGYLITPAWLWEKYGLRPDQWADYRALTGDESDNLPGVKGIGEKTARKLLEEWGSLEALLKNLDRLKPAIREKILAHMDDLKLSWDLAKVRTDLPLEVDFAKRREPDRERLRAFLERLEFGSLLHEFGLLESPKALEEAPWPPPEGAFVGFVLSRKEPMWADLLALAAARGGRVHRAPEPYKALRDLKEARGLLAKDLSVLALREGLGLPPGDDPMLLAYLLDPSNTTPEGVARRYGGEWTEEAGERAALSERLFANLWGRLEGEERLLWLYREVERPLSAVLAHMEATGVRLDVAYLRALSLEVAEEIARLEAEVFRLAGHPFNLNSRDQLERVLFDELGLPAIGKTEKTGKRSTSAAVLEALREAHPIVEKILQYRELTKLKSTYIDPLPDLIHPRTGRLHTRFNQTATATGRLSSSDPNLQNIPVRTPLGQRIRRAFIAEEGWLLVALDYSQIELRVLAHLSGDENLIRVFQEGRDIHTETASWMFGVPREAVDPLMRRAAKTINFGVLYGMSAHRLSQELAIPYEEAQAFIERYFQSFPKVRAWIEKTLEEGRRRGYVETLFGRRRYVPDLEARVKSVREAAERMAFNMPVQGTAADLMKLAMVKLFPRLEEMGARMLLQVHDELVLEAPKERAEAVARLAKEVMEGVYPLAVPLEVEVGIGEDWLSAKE

The source made the active and inactive calls. No cut-off for these calls is given here.

Sequence of Telomerase reverse transcriptase (Homo sapiens) (O14746 whole entry): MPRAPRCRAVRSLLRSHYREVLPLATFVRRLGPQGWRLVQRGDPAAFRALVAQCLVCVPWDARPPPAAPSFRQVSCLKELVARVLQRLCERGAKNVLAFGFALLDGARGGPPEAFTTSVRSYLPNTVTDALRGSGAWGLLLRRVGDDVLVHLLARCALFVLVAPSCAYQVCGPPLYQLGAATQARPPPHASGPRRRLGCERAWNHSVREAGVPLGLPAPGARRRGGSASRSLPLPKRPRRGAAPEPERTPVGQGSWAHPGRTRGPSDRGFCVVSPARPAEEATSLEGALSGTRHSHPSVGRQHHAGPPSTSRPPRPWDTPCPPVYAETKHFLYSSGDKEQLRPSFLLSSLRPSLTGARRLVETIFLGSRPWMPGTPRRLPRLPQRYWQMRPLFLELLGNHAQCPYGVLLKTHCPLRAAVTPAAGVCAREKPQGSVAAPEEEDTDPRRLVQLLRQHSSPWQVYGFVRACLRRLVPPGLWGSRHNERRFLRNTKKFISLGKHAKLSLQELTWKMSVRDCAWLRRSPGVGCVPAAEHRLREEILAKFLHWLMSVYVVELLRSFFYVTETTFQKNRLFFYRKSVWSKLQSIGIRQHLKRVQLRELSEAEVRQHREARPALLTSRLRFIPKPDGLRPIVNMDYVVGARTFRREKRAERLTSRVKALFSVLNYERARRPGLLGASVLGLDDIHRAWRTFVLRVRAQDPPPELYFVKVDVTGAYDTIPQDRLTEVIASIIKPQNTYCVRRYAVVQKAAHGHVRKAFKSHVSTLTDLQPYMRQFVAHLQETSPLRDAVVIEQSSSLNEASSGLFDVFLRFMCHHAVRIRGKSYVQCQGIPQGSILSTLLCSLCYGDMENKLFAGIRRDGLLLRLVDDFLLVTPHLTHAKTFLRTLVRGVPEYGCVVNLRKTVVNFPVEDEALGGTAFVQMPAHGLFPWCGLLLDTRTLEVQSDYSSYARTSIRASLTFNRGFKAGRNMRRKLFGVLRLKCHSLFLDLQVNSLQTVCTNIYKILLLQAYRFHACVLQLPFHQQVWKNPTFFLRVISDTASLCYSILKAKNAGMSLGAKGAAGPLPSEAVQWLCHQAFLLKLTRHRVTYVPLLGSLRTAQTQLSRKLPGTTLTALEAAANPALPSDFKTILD

Regarding `Cc1onc(-c2c3ccccc3cc3ccccc23)c1C(=O)Nc1cc(C(=O)Nc2cc(C(=O)NCCCN(C)C)n(C)c2)n(C)c1`, the result in [1], in [5] and in data set [7] was Active. The Activity result in data set [2] is reported as “Non-toxic”; in data set [4], “Toxic”; in data set [6], “Toxic”; in data set [8], “Toxic”. Also, the GI50 in [3] (read-out: GI50) was 10.5 µM; in data set [3] (read-out: pGI50 (converted)) it was 12.3 µM.
With `C[n+]1ccc(-c2c3nc(c(-c4cc[n+](C)cc4)c4ccc([nH]4)c(-c4cc[n+](C)cc4)c4ccc([nH]4)c(-c4cc[n+](C)cc4)c4nc2C=C4)C=C3)cc1`, the result in [9] was Active.
For `Cc1onc(-c2c3ccccc3c(Br)c3ccccc23)c1C(=O)Nc1cc(C(=O)NCCCN(C)C)n(C)c1`, the figures for the GI50 in [3] (read-out: GI50), in data set [3] (read-out: pGI50 (converted)) and in data set [10] were 8.71 µM, 8.71 µM and 0.158 µM, respectively.
`CN(C)CCCNC(=O)c1cc(NC(=O)c2cc(NC(=O)c3onc(-c4c5ccccc5cc5ccccc45)c3C(=O)Nc3cc(C(=O)Nc4cc(C(=O)NCCCN(C)C)n(C)c4)n(C)c3)cn2C)cn1C`: the GI50 in [3] (read-out: GI50) and in data set [3] (read-out: pGI50 (converted)) was 20.4 µM each time.
Consider `Cc1onc(-c2c3ccccc3c(-c3ccccc3)c3ccccc23)c1C(=O)Nc1cc(C(=O)NCCCN(C)C)n(C)c1`, for which the GI50 was 0.95 µM in data set [3] (read-out: GI50); 1.95 µM in [3] (read-out: pGI50 (converted)); 0.0105 µM in data set [11]; 0.0631 µM in data set [12]; below 0.01 µM in [13]. The outcome in [9] was Active.
As to `Cc1onc(-c2c3ccccc3cc3ccccc23)c1C(=O)Nc1cc(C(=O)NCCCN(C)C)n(C)c1`, the GI50 in data set [3] (read-out: GI50) was 7.94 µM; in data set [3] (read-out: pGI50 (converted)) it was 7.94 µM; in data set [11], 0.407 µM.
With `Cc1onc(-c2c3ccccc3cc3ccccc23)c1C(=O)NCCCN(C)C`, the GI50 in [3] (read-out: GI50) is 32.4 µM; in data set [3] (read-out: pGI50 (converted)), 32.4 µM; in data set [14], below 0.01 µM.
Turning to `Cc1onc(-c2c3ccccc3cc3ccccc23)c1C(=O)Nc1cc(C(=O)N(CCCN(C)C)CCCN(C)C)n(C)c1`, the GI50 in [3] (read-out: GI50) and in [3] (read-out: pGI50 (converted)) was 3.89 µM throughout.
With `Cc1onc(-c2c3ccccc3cc3ccccc23)c1C(=O)N(CCCN(C)C)CCCN(C)C`, the GI50 is 4.57 µM in data set [3] (read-out: GI50) and 4.9 µM in [3] (read-out: pGI50 (converted)).
Regarding `Cc1onc(-c2c3ccccc3nc3ccccc23)c1C(=O)Nc1cc(C(=O)Nc2cc(C(=O)NCCCN(C)C)n(C)c2)n(C)c1`, the GI50 is 20.9 µM in [3] (read-out: GI50); 20.9 µM in [3] (read-out: pGI50 (converted)); 0.0302 µM in [15]; 0.776 µM in data set [16]; 0.661 µM in data set [17].
As to `Cc1onc(-c2c3ccccc3cc3ccccc23)c1C(=O)Nc1cc(C(=O)Nc2cc(C(=O)N(CCCN(C)C)CCCN(C)C)n(C)c2)n(C)c1`, the GI50 in data set [3] (read-out: GI50) and in data set [3] (read-out: pGI50 (converted)) was 15.5 µM each time.
As for `CCOC(=O)c1c(-c2c3ccccc3nc3ccccc23)noc1C`, the GI50 in [3] (read-out: GI50) and in data set [3] (read-out: pGI50 (converted)) was 20.4 µM in each case.
As for `Cc1onc(-c2c3ccccc3c(Cl)c3ccccc23)c1C(=O)Nc1cc(C(=O)NCCCN(C)C)n(C)c1`, the GI50 in data set [3] (read-out: GI50) is 1.78 µM; in data set [3] (read-out: pGI50 (converted)), 1.91 µM; in [12] it was 0.0933 µM. For the same compound, the result in [18] and in data set [9] was Active. In addition, the result in [19] was inactive.
